Assay results: ChEMBL document CHEMBL2177013, “Synthesis and biological evaluation of tylophorine-derived dibenzoquinolines as orally active agents: exploration of the role of tylophorine e ring on biological activity” (J Med Chem, 2012)

How the values were obtained:
A549 = assay: Growth inhibition of human A549 cells; assay type: functional
Procedure, shortened: (§1)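 Cells seeded per well: NUGC-3 4500, HONE-1 6000, MCF-7 6500, NCI-H460 2500, HepG2 10000, A549 5000; A549 grown in RPMI 1640 with 2 g/L NaHCO₃, 2 mM L-glutamine and 10% FBS. GI₅₀ = concentration giving 50% growth inhibition, mean of at least three experiments each in duplicate. Paclitaxel served as positive control.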

HepG2 = assay: Growth inhibition of human HepG2 cells; assay type: functional; procedure, shortened: as §1
[1] = Growth inhibition of human HONE1 cells; assay type: functional; procedure, shortened: as §1
MCF7 = assay: Growth inhibition of human MCF7 cells; assay type: functional; procedure, shortened: as §1
NUGC-3 = assay: Growth inhibition of human NUGC3 cells; assay type: functional; procedure, shortened: as §1
NCI-H460 = assay: Growth inhibition of human NCI-H460 cells; assay type: functional; procedure, shortened: as §1
[2] = tested on: Transmissible gastroenteritis virus; assay: Antiviral activity against Transmissible gastroenteritis virus infected in ST cells pre-treated 2 hrs before virus infection measured 6 hrs post virus infection by immunofluorescent assay; assay type: functional, organism-based; details: Alphacoronavirus 1, ST
Procedure, shortened: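 ST cells, with or without 2 h compound pretreatment (10 concentrations), infected with TGEV at MOI 10. Immunofluorescence with anti-spike and anti-nucleocapsid antibodies at 6 hpi. EC50 from dose–response curves, mean of at least three experiments, each in duplicate.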

| Structure (SMILES) | GI50 (A549) | GI50 (HepG2) | GI50 [1] | GI50 (MCF7) | GI50 (NUGC-3) | GI50 (NCI-H460) | EC50 [2] |
| --- | --- | --- | --- | --- | --- | --- | --- |
| CCCN1CCc2c(c3cc(OC)c(OC)cc3c3cc(OC)ccc23)C1 | 470 nM | 480 nM | 770 nM | 420 nM | 430 nM | 260 nM | 680 nM |
| CCN1CCc2c(c3cc(OC)ccc3c3cc(OC)c(OC)cc23)C1 | 4380 nM | 4010 nM | 4870 nM | 3120 nM | 3480 nM | 3390 nM | 14200 nM |
| COc1cc2c3c(c4cc(OC)c(OC)cc4c2cc1OC)CN(CCCNC(=O)OC(C)(C)C)CC3 | 3550 nM | 4150 nM | 4520 nM | 3350 nM | 3400 nM | 2890 nM | 1030 nM |
| CC(=O)O[C@H]1C(=O)[C@@]2(C)[C@H]([C@H](OC(=O)c3ccccc3)[C@]3(O)C[C@H](OC(=O)[C@H](O)[C@@H](NC(=O)c4ccccc4)c4ccccc4)C(C)=C1C3(C)C)[C@]1(OC(C)=O)CO[C@@H]1C[C@@H]2O [PACLITAXEL] | 60 nM | 180 nM | 20 nM | 30 nM | 20 nM | 30 nM |  |
| COc1cc2c3c(c4cc(OC)c(OC)cc4c2cc1OC)CN(CC(C)C)CC3 | 1320 nM | 1810 nM | 1720 nM | 910 nM | 1040 nM | 870 nM | 1360 nM |
| CCC(C)N1CCc2c(c3cc(OC)c(OC)cc3c3cc(OC)c(OC)cc23)C1 (stereo not given) | 530 nM | 510 nM | 1150 nM | 400 nM | 440 nM | 450 nM | 730 nM |
| COc1cc2c3c(c4cc(OC)c(OC)c(OC)c4c2cc1OC)CCN(C(C)C)C3 | 760 nM | 1610 nM | 1120 nM | 720 nM | 640 nM | 570 nM | 780 nM |
| CCCCN1CCc2c(c3cc(OC)c(OC)cc3c3cc(OC)ccc23)C1 | 2390 nM | 4040 nM | 4770 nM | 4730 nM | 3990 nM | 3510 nM | 5600 nM |
| CCN1CCc2c(c3cc(OC)c(OC)cc3c3c(OC)c(OC)c(OC)cc23)C1 | 1410 nM | 2500 nM | 1990 nM | 1180 nM | 1700 nM | 870 nM | 1140 nM |
| CCCN1Cc2c(c3cc(OC)c(OC)c(OC)c3c3cc(OC)c(OC)cc23)C(O)C1 (stereo not given) | 820 nM | 830 nM | 820 nM | 590 nM | 490 nM | 590 nM | 660 nM |
| COc1cc2c3c(c4cc(OC)c(OC)cc4c2cc1OC)CN(C1C=CCCC1)CC3 (stereo not given) | 1920 nM | 3640 nM | 2530 nM | 2210 nM | 1880 nM | 2300 nM | 2990 nM |
| CCCCN1CCc2c(c3cc(OC)c(OC)cc3c3c(OC)c(OC)c(OC)cc23)C1 | 3010 nM | 5010 nM | 4060 nM | 3190 nM | 2540 nM | 2680 nM | 2920 nM |
| CCCN1Cc2c(c3ccc(OC)cc3c3cc(OC)c(OC)cc23)C(O)C1 (stereo not given) | 50 nM | 110 nM | 140 nM | 110 nM | 110 nM | 50 nM | 120 nM |
| CCCN1CCc2c(c3cc(OC)ccc3c3c(OC)c(OC)ccc23)C1 | 3670 nM | 6290 nM | 4750 nM | 4110 nM | 3720 nM | 3760 nM | 2630 nM |
| COc1cc2c3c(c4cc(OC)c(OC)cc4c2cc1OC)CN(CCCOC1CCCCO1)CC3 (stereo not given) | 3780 nM | 14000 nM | 9650 nM | 9800 nM | 8220 nM | 7490 nM | 30800 nM |
| CCCCCN1CCc2c(c3cc(OC)c(OC)cc3c3cc(OC)c(OC)cc23)C1 |  | 8050 nM | 6200 nM | 9510 nM | 7670 nM | 6110 nM | 6530 nM |
